Source: PubChem (several laboratories)
LEDGF integ inh = blocks HIV-1 LEDGF/p75-dependent DNA integration. AID 743269. inhibition, % at 3.7 µM. TR-FRET IN-LEDGF/p75 DNA integration, Eu/Cy5. 370,000 tested, 0.64% active;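 active = inhibition above the screen-wide mean plus 3 SD, cut at about 13% in these data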;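 note: signal is the Cy5 over europium emission ratio at 671 and 618 nm; 0% = plate median of compound wells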
TDP2 inh = TDP2 (human) inhibition, absorbance primary screen. inhibition, % at 12.8 µM. 370,000 tested, 0.34% active. recombinant TDP2, T5PNP hydrolysis, p-nitrophenol absorbance 415 nm;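 active = inhibition above the mean of all tested compounds plus 3 SD, set per campaign, cut at about 25% in these data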;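 note: 0% = DMSO with enzyme and 100% = buffer with substrate but no TDP2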
Target sequence (O95551 whole entry, looked up): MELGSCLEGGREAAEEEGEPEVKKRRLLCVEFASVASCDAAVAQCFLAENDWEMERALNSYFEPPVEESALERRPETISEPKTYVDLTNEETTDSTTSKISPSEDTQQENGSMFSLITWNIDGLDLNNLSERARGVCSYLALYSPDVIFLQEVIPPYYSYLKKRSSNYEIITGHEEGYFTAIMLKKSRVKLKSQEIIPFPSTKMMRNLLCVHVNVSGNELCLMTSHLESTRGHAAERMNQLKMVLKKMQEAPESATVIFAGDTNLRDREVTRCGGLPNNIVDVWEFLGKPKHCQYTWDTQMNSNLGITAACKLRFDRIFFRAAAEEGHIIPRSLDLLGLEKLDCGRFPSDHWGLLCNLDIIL
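System – recombinant human TDP2 · Amount – 120 nM TDP2 per well · Buffer or medium – Mg2+-containing Tris-HCl buffer, pH 7.5 · Reagent – T5PNP substrate, 5 mM · Dosing – 12.8 µM single point, 1% DMSO · Incubation – 2 h at 37 °C · Measured by – epi absorbance · Read-out basis – percent inhibition · Benchmarks – high control without enzyme, low control DMSO plus TDP2 · Repeats – singlicate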
CASP6 VEID inh = caspase-6 (human) enzyme inhibition. P55212. purified caspase-6, Z-VEID-R110 cleavage fluorescence. inhibition, % at 12.5 µM. 350,000 tested, 0.53% active. AID 686996;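 active = mean inhibition across replicates at least about 35%, with every replicate also reaching that limit, limit read from the data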;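 note: 0% = median of neutral control wells and 100% = no fluorescence left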
Target sequence (P55212 24-179 limits assumed): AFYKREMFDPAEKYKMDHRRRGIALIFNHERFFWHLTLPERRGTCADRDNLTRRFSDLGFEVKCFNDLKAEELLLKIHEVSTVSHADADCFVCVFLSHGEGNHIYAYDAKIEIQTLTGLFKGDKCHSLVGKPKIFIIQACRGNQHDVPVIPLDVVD
Target sequence (P55212 194-293 limits assumed): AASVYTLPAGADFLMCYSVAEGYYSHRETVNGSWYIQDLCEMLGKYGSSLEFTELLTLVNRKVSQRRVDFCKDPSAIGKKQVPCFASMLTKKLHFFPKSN
NSD2 HMT inh = NSD2 (human) methyltransferase inhibition; 310,000 tested, 0.54% active; inhibition, % at 12.5 µM; NSD2 peptide methylation, AlphaScreen, 120 min; O96028; in the data active = inhibition above about 50%
MBD2 DNA inh = MBD2-methylated oligo binding inhibition; Q9UBB5; TR-FRET, MBD2 binding to methylated oligonucleotide; inhibition, % at 4.4 µM; 370,000 tested, 0.31% active; AID 686964; in the data active = inhibition above about 13%
UHRF1 MBD2 ctr = blocks human UHRF1 binding to methylated DNA; Q96T88; UHRF1 binding to methylated oligo, TR-FRET; inhibition, % at 4.4 µM; 370,000 tested, 0.75% active; AID 687016; in the data active = inhibition above about 21%;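 note: UHRF1 SRA domain binding a hemimethylated CpG hairpin DNA probe; 0% = median of test compound wells and 100% = reference inhibitor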
AlphaScreen art = AlphaScreen assay artifact in NSD2 counter-screen. shares compounds with NSD2 HMT inh. AlphaScreen artifact counterscreen, preloaded methylated H4 peptide. AC35, µM (doses to about 10 µM), inactives show at the highest dose activity change, negative = signal loss. 1,500 tested, 9.4% active. AID 1053174; call rule not given here
* hit, by the source's call; nt = no result shown. In the library only some 1.8% were active in any assay of this set; here they are far more common.

SMILES	LEDGF integ inh	TDP2 inh	CASP6 VEID inh	NSD2 HMT inh	MBD2 DNA inh	UHRF1 MBD2 ctr	AlphaScreen art
COC[C@@]12C[C@H]3C(=O)N(Cc4ccccc4)C(=O)[C@H]3[C@@H](CO1)/C2=C\c1ccccc1	nt	nt	-1	nt	nt	nt	nt
C[n+]1ccc(/C=C/c2ccccc2O)c2ccccc21	-1	-7	-9	50*	-3	3	-6%
O=C1CCN(Cc2ccccc2)N1	3	-28	1	86*	2	4	1%
CC(=O)c1c(C)[nH]c(C(=O)CSc2nnc(-c3ccco3)n2Cc2ccccc2)c1C	0	5	nt	58*	-4	-2	-1%
Cc1cc2nn(-c3cccc4ccccc34)nc2cc1N	1	-2	nt	-1	5	2	nt
COc1ccc(NC(=O)COC(=O)c2n[nH]c3ccccc23)cc1	nt	nt	nt	-2	nt	nt	nt
COc1ccc(C2SCCN2S(=O)(=O)c2ccccc2)cc1 (stereo not drawn)	-5	-9	-3	99*	0	3	-1%
CCOC(=O)CN(C(=O)COc1nc(-c2ccccc2)cc(C)c1C#N)c1ccccc1	-4	14	1	71*	-2	-1	-1%
COc1ccc(S(=O)(=O)N(C)C[C@@H]2Oc3ccc(NC(=O)Nc4ccc5c(c4)OCO5)cc3CC(=O)N([C@H](C)CO)C[C@@H]2C)cc1	nt	nt	-3	nt	nt	nt	nt
N#Cc1c(NC(=O)c2ccncc2)sc2c1CCC2	nt	nt	34	57*	nt	nt	-5%
CCOc1ccccc1N1CCN(C/C=C/c2ccc(N(C)C)cc2)CC1	1	-3	nt	69*	-5	2	9.2µM*
O=C(NCc1ccc(F)cc1)c1noc2c1CCCC2	nt	nt	6	-1	nt	nt	nt
Nc1nonc1C(=O)N/N=C/c1cc2c(cc1[N+](=O)[O-])OCO2	2	9	0	113*	-2	-3	-1%
COc1ccc(-n2nnnc2-c2cnc(N3CCCC3)nc2C(F)(F)F)cc1	2	-4	nt	52*	-1	-1	2%
O=C(NCC(F)(F)F)[C@@H]1[C@@H](CO)[C@@H]2Cn3c(cccc3=O)[C@@H]2N1C(=O)C1CCCC1	nt	nt	-1	nt	nt	nt	nt
Cc1ncc(CO)c2c1Oc1nc(-c3ccccc3)nc(SCC(=O)N3CCOCC3)c1C2	4	-5	6	79*	1	2	-10%
CNC[C@H]1OCCCC[C@@H](C)Oc2ccc(NS(=O)(=O)c3ccc(C)cc3)cc2C(=O)N([C@H](C)CO)C[C@H]1C	nt	nt	-2	nt	nt	nt	nt
O=C(COC(=O)c1ccc([N+](=O)[O-])o1)Nc1cccc2ccccc12	0	7	16	0	-2	-4	nt
N#Cc1ccc(OCC(=O)NCCCn2ccnc2)cc1	3	7	-44	63*	-3	0	2%
COc1ccccc1OCC(=O)Nc1ccccc1C(=O)N1CCCC1	4	-3	-1	80*	3	0	-3%
N=C1/C(=C\c2ccc(Br)o2)C(=O)N=C2SC(CC(=O)N3CCOCC3)=NN12	22*	5	61*	94*	0	18	-11%
Cc1cc(C(=O)c2ccccc2)cc(C)c1O	-3	1	2	-1	-3	0	nt
Cc1cc(NC(=O)CSc2nc3ccccc3cc2C#N)no1	-1	18	-2	55*	1	0	-3%
CC(C)(C)[S@@](=O)N1Cc2cc(C(=O)N3CCc4ccccc4C3)nc(-c3cccc(-c4cccnc4)c3)c2[C@H]1CCO	nt	nt	1	nt	nt	nt	nt
C[C@@H]1CN([C@H](C)CO)C(=O)c2cccc(NC(=O)CCCCCC(=O)Nc3ccccc3N)c2O[C@H]1CN(C)C(=O)Nc1ccc(C(F)(F)F)cc1	nt	nt	1	nt	nt	nt	nt
SMILES	LEDGF integ inh	TDP2 inh	CASP6 VEID inh	NSD2 HMT inh	MBD2 DNA inh	UHRF1 MBD2 ctr	AlphaScreen art
O=C(NCc1cccnc1)c1ccc2c(c1)OCO2	-1	-2	3	66*	5	3	-3%
Cc1ccc(-c2csc3nc(CN(C)Cc4ccccc4)[nH]c(=O)c23)cc1	1	0	5	60*	-3	-2	2%
C[C@@H]1CN([C@H](C)CO)C(=O)c2cccc(NC(=O)CCCCCC(=O)Nc3ccccc3N)c2O[C@H]1CN(C)Cc1ccc(C(F)(F)F)cc1	nt	nt	1	nt	nt	nt	nt
CNc1c(N)n(Cc2ccccc2)c(=O)[nH]c1=O	-2	4	nt	64*	2	-4	-7%
CC(C)(C)NC(=O)c1ccc2c(c1)CCO2	-4	11	-3	-1	5	-1	nt
CCC(=O)N1C[C@@H](C)[C@@H](OC)CN(C)C(=O)c2cc(NC(=O)C3CCOCC3)ccc2OC[C@@H]1C	nt	nt	-1	nt	nt	nt	nt
COc1cccc(C(=O)Nc2ccc3c(c2)C(=O)N(C)C[C@@H](OC)[C@H](C)CN(CC2CC2)[C@H](C)CO3)c1	nt	nt	2	nt	nt	nt	nt
COC(=O)Nc1cc([N+](=O)[O-])ccc1OC	-3	-5	0	0	-3	-1	nt
COc1ccc(C(=O)c2nccc3cc(OC)c(OC)cc23)cc1OC	nt	nt	nt	90*	nt	nt	-1%
C[C@H]1CN([C@@H](C)CO)C(=O)c2cccc(NC(=O)CCCCCC(=O)Nc3ccccc3N)c2O[C@@H]1CN(C)S(C)(=O)=O	nt	nt	-1	nt	nt	nt	nt
Cc1noc(C)c1S(=O)(=O)N1CCN(S(=O)(=O)c2ccccc2C#N)CC1	1	8	-1	107*	2	0	-1%
COc1ccccc1S(=O)(=O)N1C[C@@H]2N[C@H](C1)C2c1ccc(-c2cccc(F)c2)cc1 (stereo partly drawn)	nt	nt	6	nt	nt	nt	nt
N#C[C@H]1[C@@H](c2ccccc2C2=CCCCC2)[C@@H](CO)N1C(=O)Nc1ccccc1F	nt	nt	1	nt	nt	nt	nt
O=C(NCCCn1ccnc1)C1CCN(S(=O)(=O)c2ccc(F)cc2)CC1	-3	2	-13	57*	2	-1	-2%
CCCN1[C@H](C(=O)OC)[C@@H](CO)[C@@H]2Cn3c(ccc(-c4ccccc4OC)c3=O)[C@@H]21	nt	nt	-1	nt	nt	nt	nt
COc1ccc2c3c([nH]c2c1)[C@H](CO)N(C(=O)CN(C)C)CC31CCN(C(=O)c2cccnc2)CC1	nt	nt	4	nt	nt	nt	nt
COc1ccc(NC(=O)Nc2ccc3c(c2)CC(=O)N([C@H](C)CO)C[C@@H](C)[C@H](CN(C)S(=O)(=O)c2ccc(Cl)cc2)O3)cc1	nt	nt	1	nt	nt	nt	nt
